The results in this text go back to ChEMBL document CHEMBL4699564, “Hit-to-lead optimization and discovery of a potent, and orally bioavailable G protein coupled receptor kinase 2 (GRK2) inhibitor” (Bioorg Med Chem Lett, 2020).

The nature of series [1]: Volume of distribution at steady state in C57BL mouse at 2 mg/kg, iv or 10 mg/kg, po administered as single dose. Type of series: ADME, organism-based. Particulars: in vivo, read-out: Vdss. Put shortly: (§1)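 C57BL mice given a single dose, 2 mg/kg i.v. or 10 mg/kg p.o., both formulated in 20% HPbCD. Plasma concentration–time profiles gave clearance, Vdss, terminal half-lives, Cmax, tmax, oral AUC and bioavailability.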

Series [2] is described as follows: Inhibition of protein kinase A (unknown origin). The arrangement: species or system Homo sapiens.
The target of series [3] is G protein-coupled receptor kinase 6 (Homo sapiens, UniProt P43250). Briefly: Inhibition of human GRK6.
Sequence of G protein-coupled receptor kinase 6 (P43250 whole entry): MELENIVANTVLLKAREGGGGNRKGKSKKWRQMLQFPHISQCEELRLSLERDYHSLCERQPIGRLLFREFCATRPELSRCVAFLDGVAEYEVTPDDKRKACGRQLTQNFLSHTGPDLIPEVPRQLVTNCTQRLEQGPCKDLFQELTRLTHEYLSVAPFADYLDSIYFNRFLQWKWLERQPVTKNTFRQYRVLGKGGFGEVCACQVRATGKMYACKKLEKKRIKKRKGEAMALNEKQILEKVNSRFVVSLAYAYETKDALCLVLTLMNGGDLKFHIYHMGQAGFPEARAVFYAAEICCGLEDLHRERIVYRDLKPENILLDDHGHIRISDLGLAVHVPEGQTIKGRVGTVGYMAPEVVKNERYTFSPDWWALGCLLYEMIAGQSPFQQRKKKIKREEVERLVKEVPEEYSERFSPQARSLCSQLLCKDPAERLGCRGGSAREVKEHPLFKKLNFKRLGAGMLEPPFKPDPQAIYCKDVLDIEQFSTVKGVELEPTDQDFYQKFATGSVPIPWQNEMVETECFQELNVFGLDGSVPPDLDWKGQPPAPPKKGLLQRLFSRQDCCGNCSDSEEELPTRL
Series [4] addresses RAC-alpha serine/threonine-protein kinase (Homo sapiens, UniProt P31749). Put plainly: Inhibition of human PKBalpha.
Series [5] addresses Calcium/calmodulin-dependent protein kinase type II subunit beta (Homo sapiens, UniProt Q13554). Briefly: Inhibition of human CaMK2beta.
Series [6] is described as follows: Half life in C57BL mouse at 2 mg/kg, iv administered as single dose. The class given is ADME, organism-based. The settings on record: in vivo. Put shortly: as §1
Series [7] concerns the target Protein kinase C alpha type (Homo sapiens, UniProt P17252). Briefly: Inhibition of human PKCalpha.
Series [8] addresses T1, G protein-coupled receptor kinase 5 (Homo sapiens, UniProt P34947). Put plainly: Inhibition of human GRK5.
A short description of series [9]: Plasma clearance in C57BL mouse at 2 mg/kg, iv or 10 mg/kg, po administered as single dose. Type of series: ADME, organism-based. In outline:
as §1

The target of series [10] is T2, Rhodopsin kinase GRK1 (Homo sapiens, UniProt Q15835).
T2 sequence (Q15835 whole entry): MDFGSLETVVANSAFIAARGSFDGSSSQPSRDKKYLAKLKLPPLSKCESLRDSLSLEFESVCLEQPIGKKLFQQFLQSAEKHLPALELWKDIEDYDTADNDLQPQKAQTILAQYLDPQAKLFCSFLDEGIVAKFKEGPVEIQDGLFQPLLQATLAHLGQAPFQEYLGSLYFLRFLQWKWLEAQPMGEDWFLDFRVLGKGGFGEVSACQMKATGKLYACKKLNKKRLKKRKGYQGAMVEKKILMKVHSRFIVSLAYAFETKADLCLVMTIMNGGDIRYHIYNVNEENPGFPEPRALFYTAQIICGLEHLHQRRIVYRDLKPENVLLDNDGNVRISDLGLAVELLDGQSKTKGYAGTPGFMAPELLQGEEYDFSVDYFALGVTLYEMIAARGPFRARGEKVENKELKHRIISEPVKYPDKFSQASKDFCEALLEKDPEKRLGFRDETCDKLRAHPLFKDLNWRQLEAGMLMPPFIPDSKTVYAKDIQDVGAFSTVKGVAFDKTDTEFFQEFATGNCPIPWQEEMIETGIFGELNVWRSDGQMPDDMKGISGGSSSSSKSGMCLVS
Put plainly: Inhibition of human GRK1.

Another series addresses T3, Aurora kinase A (Homo sapiens, UniProt O14965).
T3 sequence (O14965 whole entry): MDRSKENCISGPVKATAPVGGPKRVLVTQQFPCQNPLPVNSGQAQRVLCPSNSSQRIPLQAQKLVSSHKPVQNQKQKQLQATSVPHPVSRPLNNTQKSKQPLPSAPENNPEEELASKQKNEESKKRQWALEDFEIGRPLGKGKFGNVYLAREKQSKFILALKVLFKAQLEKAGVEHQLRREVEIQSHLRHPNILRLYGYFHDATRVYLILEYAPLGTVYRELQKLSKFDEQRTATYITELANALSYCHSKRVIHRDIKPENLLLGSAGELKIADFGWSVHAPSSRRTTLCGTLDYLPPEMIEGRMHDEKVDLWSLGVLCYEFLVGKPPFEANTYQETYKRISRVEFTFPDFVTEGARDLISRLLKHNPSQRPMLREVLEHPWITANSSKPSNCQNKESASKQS
Put plainly: Inhibition of human Aurora A.

Series [11] in a line: Half life in C57BL mouse at 10 mg/kg, po administered as single dose. Type of series: ADME, organism-based. Particulars: in vivo. In outline:
as §1

In series [12] the target is Rho-associated protein kinase 1 (Homo sapiens, UniProt Q13464). Put plainly: Inhibition of human ROCK1.
Sequence of Rho-associated protein kinase 1 (Q13464 whole entry): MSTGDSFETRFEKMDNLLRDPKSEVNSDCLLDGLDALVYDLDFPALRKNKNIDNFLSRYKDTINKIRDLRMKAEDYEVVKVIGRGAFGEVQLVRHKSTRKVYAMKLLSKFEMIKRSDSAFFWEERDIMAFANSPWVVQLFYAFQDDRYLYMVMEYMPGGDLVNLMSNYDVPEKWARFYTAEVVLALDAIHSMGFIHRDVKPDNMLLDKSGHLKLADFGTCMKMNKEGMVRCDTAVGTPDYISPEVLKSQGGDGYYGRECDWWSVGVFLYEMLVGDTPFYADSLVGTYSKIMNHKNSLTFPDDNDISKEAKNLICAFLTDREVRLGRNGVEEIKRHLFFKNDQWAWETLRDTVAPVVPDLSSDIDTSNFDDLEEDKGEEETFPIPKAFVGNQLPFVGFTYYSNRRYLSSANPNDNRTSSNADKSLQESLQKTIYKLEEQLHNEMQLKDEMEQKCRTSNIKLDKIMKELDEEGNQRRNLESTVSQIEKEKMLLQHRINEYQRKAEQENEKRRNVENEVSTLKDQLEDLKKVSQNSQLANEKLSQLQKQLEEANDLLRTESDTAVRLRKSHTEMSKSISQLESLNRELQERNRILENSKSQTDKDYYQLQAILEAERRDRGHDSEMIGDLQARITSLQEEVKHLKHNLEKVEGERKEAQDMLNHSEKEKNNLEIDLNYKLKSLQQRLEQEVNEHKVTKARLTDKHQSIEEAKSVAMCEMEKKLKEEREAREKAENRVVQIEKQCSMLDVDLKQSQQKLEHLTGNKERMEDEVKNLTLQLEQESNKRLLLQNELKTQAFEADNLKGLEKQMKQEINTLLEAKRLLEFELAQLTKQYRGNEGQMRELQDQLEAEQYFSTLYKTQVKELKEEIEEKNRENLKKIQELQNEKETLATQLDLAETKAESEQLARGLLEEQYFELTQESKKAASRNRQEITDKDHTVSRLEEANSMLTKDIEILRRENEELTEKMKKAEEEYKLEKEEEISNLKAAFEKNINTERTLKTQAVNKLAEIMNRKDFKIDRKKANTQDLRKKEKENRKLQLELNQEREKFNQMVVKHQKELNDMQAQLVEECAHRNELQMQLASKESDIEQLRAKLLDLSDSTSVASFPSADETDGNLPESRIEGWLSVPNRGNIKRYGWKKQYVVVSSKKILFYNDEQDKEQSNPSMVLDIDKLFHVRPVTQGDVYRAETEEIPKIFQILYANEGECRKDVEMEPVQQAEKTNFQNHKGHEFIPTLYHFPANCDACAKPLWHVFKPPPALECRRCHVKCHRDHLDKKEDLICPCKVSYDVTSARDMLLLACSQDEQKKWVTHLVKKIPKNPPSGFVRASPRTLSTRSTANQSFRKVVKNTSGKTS
Series [13] is described as follows: Cmax in C57BL mouse at 2 mg/kg, iv or 10 mg/kg, po administered as single dose. More on the design: dose 10 mg/kg. Particulars: in vivo. The class given is ADME, organism-based. Put shortly: as §1
A further series addresses T4, Rhodopsin kinase GRK7 (Homo sapiens, UniProt Q8WTQ7).
T4 sequence (Q8WTQ7 whole entry): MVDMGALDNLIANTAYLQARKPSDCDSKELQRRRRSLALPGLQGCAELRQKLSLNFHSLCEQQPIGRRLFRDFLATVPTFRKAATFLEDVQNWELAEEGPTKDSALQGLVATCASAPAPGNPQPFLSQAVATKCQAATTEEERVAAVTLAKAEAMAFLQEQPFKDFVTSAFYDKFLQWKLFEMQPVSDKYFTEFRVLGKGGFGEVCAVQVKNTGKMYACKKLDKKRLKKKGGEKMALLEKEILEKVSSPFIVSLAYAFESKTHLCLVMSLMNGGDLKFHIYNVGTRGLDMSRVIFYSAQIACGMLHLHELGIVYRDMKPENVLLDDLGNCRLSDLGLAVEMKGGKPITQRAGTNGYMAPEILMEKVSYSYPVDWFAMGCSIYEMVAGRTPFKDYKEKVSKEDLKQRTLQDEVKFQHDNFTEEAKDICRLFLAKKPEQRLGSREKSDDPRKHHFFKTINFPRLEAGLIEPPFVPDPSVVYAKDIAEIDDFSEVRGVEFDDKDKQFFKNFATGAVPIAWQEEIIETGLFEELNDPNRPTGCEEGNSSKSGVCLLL
Put plainly: Inhibition of human GRK7.

Series [14] can be described thus: Apparent permeability across apical to basal side in MDCK-MDR1 cells. The settings on record: dog. Type of series: ADME, cell-based, Canis lupus familiaris.
Series [15] has as its target Protein kinase C beta type (Homo sapiens, UniProt P05771). Briefly: Inhibition of human PKCbeta1.
A short description of series [16]: Oral bioavailability in C57BL mouse at 10 mg/kg administered as single dose. Particulars: in vivo. Type of series: ADME, organism-based. In outline: as §1
Series [17] has as its target Ribosomal protein S6 kinase alpha-1 (Homo sapiens, UniProt Q15418). Put plainly: Inhibition of RSK1 (unknown origin).
Series [18] in a line: Tmax in C57BL mouse at 2 mg/kg, iv or 10 mg/kg, po administered as single dose. The class given is ADME, organism-based. Particulars: in vivo. Put shortly: as §1
Series [19] concerns the target T2, Rhodopsin kinase GRK1. Briefly: Binding affinity to GRK1 (unknown origin) by Thermofluor thermal shift assay. On the technique in general: DSF heats the sample and reads unfolding from a dye or from intrinsic fluorescence.
Series [20] concerns the target T1, G protein-coupled receptor kinase 5. Put plainly: Binding affinity to GRK5 (unknown origin) by Thermofluor thermal shift assay.

T1 sequence (P34947 whole entry): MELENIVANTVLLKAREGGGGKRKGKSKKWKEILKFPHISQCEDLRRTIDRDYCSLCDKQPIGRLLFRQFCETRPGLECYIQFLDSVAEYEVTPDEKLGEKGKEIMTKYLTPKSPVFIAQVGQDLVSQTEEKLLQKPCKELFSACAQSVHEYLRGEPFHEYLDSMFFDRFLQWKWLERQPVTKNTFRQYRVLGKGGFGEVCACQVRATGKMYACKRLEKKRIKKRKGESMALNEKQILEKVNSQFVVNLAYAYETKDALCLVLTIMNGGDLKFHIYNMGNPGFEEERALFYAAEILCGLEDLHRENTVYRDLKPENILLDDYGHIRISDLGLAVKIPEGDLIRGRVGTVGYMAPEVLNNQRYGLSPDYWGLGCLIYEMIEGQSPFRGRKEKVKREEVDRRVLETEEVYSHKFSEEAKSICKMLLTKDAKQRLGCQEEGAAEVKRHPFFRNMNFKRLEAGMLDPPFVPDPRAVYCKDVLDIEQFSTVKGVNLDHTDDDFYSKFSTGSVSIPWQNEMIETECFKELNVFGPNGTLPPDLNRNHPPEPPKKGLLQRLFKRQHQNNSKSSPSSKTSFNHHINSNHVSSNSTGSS
Sequence of Ribosomal protein S6 kinase alpha-1 (Q15418 whole entry): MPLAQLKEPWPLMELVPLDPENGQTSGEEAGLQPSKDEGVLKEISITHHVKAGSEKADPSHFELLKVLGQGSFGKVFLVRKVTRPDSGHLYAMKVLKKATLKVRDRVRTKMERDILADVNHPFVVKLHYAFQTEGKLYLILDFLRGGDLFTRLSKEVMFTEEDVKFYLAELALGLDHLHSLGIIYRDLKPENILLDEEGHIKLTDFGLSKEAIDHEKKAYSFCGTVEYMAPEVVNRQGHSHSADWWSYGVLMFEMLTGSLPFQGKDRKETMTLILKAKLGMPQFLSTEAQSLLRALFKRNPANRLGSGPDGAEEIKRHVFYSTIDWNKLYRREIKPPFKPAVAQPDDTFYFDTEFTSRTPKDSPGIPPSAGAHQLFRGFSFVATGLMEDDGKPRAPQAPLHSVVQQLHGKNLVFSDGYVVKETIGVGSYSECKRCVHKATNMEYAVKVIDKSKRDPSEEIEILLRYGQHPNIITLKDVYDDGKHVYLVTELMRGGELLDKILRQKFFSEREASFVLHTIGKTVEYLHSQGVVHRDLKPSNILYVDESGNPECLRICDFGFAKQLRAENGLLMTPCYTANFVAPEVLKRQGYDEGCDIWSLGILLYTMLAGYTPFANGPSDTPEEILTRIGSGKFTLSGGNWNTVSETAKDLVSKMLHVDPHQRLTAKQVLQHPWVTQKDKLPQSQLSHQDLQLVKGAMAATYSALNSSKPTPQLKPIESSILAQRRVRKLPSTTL
Sequence of RAC-alpha serine/threonine-protein kinase (P31749 whole entry): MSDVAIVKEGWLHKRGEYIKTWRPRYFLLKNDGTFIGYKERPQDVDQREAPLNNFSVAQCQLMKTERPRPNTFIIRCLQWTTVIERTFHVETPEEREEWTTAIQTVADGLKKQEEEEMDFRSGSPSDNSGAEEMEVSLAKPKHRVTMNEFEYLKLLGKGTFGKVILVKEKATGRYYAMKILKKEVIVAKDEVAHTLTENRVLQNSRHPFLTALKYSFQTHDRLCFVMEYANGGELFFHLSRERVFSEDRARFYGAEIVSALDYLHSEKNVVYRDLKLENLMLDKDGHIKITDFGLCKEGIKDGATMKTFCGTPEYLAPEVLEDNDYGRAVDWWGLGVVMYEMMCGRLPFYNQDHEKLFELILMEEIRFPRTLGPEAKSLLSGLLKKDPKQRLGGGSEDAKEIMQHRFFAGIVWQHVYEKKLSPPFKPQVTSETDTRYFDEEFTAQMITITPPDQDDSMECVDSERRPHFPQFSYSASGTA
Sequence of Calcium/calmodulin-dependent protein kinase type II subunit beta (Q13554 whole entry): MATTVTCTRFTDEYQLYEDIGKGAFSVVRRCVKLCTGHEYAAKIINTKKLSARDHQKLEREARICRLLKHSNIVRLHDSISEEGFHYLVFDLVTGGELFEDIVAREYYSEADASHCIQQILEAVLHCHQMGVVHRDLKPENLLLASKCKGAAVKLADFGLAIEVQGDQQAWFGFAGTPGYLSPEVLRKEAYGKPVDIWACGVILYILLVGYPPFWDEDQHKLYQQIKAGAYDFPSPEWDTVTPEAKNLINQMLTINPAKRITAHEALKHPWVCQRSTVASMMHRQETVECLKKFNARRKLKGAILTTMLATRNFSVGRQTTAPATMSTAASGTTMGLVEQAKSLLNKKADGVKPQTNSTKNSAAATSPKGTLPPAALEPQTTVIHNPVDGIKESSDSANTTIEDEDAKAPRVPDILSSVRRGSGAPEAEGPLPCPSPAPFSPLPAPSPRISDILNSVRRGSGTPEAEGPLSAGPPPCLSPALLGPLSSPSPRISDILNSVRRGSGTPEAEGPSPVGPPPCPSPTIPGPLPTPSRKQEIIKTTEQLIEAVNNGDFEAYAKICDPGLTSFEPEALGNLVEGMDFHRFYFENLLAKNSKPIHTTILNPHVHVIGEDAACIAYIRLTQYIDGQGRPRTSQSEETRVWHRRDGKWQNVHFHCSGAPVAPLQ

For orientation: IC50 means the point on the concentration scale where inhibition reaches its midpoint. What is called half-life is the time needed for the level to fall by half in the phase considered. Higher therefore signals slow decline. One may read the Cmax as the maximum level reached in the sampled fluid or tissue. A word on the Papp A→B: it is how fast a substance crosses the layer from the apical side. One may read the bioavailability as the share of a dose that reaches the circulation, judged against a reference dose that is usually intravenous. A high value points to good availability. In general, Tmax refers to the time at which the peak concentration occurs. `COc1cccc(Cn2ncc3ccc(-c4cn[nH]c4)cc3c2=O)c1`: in [1], the Vd is 2.01 L/kg. Besides, the IC50 was 4.88 µM in series [2]; over 10 µM in [3]; over 10 µM in series [4]; over 10 µM in series [5]; over 10 µM in series [7]; over 10 µM in [8]. Also, the IC50 at Rhodopsin kinase GRK1 [10] was over 10 µM; at Aurora kinase A it was 0.137 µM; in series [12], 1.27 µM; against Rhodopsin kinase GRK7, over 10 µM; in [15], over 10 µM; in series [17] it was 3.15 µM. Besides, the half-life is 1.01 h in series [6] and 2.41 h in series [11]. The clearance in series [9] was found to be 29.1 mL/min/kg. In series [13], this compound displayed a Cmax of 4.96 µM. Besides, the apical-to-basolateral permeability (Papp A→B) in series [14] amounted to 53.2 ×10⁻⁶ cm/s. This compound had a bioavailability in [16] of 65.3%. In addition, the Tmax in series [18] amounted to 0.83 h.
`COc1cc(Cn2cnc3ccc(-c4cn[nH]c4)cc3c2=O)ccc1F`: the Papp A→B in series [14] is 10.1 ×10⁻⁶ cm/s.
The same measure, in the same setting: as for `O=C(Nc1ccc(F)cc1)c1cccc(Cn2cnc3ccc(-c4cn[nH]c4)cc3c2=O)c1`, the figure is 0.44 ×10⁻⁶ cm/s.
What is called Kd is the constant that tells how readily two partners part at equilibrium. On to `O=c1c2cc(-c3cn[nH]c3)ccc2ncn1Cc1ccccc1`, for which the Kd on Rhodopsin kinase GRK1 [19] turned out to be 14.5 µM; in [20], 34.3 µM.
`COc1ccc(Cn2cnc3ccc(-c4cn[nH]c4)cc3c2=O)cc1F`: the Papp A→B in [14] was 12.3 ×10⁻⁶ cm/s.
The same measure, in the same setting: as for `O=c1c2cc(-c3cn[nH]c3)ccc2ncn1Cc1cccc(Oc2ccc(F)cc2)c1`, the figure is 7.73 ×10⁻⁶ cm/s.
As to `COc1cccc([C@@H](C)n2cnc3ccc(-c4cn[nH]c4)cc3c2=O)c1`, the Papp A→B in series [14] turned out to be 37.8 ×10⁻⁶ cm/s.
The same measure, in the same setting: as for `CNCCC(c1cccc(OC)c1)n1cnc2ccc(-c3cn[nH]c3)cc2c1=O` (racemic), the figure is under 0.34 ×10⁻⁶ cm/s.
As for `O=c1c2ccc(-c3cn[nH]c3)cc2ncn1Cc1ccccc1`, the Kd on Rhodopsin kinase GRK1 [19] is 47.6 µM; in series [20] it was over 83.3 µM.
Turning to `COc1cccc(Cn2cnc3ccc(-c4cn[nH]c4)cc3c2=O)c1`, the IC50 is 0.855 µM in series [2]; 3.27 µM in series [3]; 1.45 µM in [4]; 3.85 µM in series [5]; over 10 µM in series [7]; 4.5 µM in series [8]. For the same compound, the IC50 is over 10 µM against Rhodopsin kinase GRK1 [10]; 0.011 µM on Aurora kinase A; 0.246 µM in series [12]; 9.14 µM on Rhodopsin kinase GRK7; 9.07 µM in series [15]; 0.483 µM in series [17]. For the same compound, in series [14], the Papp A→B amounted to 20.6 ×10⁻⁶ cm/s.
In the case of `O=C(NCc1c(F)cccc1F)c1ccc(Cn2cnc3ccc(-c4cn[nH]c4)cc3c2=O)cc1`, the Papp A→B in series [14] is 0.66 ×10⁻⁶ cm/s.
Turning to `O=c1c2cc(-c3ccncc3)ccc2ncn1Cc1ccccc1`, the Kd (at Rhodopsin kinase GRK1 [19]; in [20]) was over 83.3 µM each time.
As for `O=C(NCc1ccc(F)cc1)c1cccc(Cn2cnc3ccc(-c4cn[nH]c4)cc3c2=O)c1`, the Papp A→B in series [14] amounted to 0.57 ×10⁻⁶ cm/s.
Still for that read-out and setting: as for `O=C(NCc1c(F)cccc1F)c1cccc(Cn2cnc3ccc(-c4cn[nH]c4)cc3c2=O)c1`, the figure is 0.85 ×10⁻⁶ cm/s.
`O=c1c2cc(-c3ccn[nH]3)ccc2ncn1Cc1ccccc1`: the Kd (at Rhodopsin kinase GRK1 [19]; in series [20]) was over 83.3 µM in each case.
In the case of `O=c1c2cc(-c3cn[nH]c3)ccc2ncn1Cc1cccc(OC(F)F)c1`, the apparent permeability from apical to basolateral (Papp A→B) in [14] was 24.2 ×10⁻⁶ cm/s.
`O=c1c2cc(-c3cncnc3)ccc2ncn1Cc1ccccc1`: the Kd (on Rhodopsin kinase GRK1 [19]; in [20]) was over 83.3 µM in each case.
